Data: ChEMBL document CHEMBL1629608, “Variations in amino acid composition of antisense peptide-phosphorodiamidate morpholino oligomer affect potency against Escherichia coli in vitro and in vivo” (Antimicrob Agents Chemother, 2009)
In brackets after ≈: the same amount, converted by molar mass. Activity calls are given as the source filed them. The calls are words filed in the database; no cut-off is given here.

Experiments:
[1] = Toxicity in Escherichia coli K-12 W3110 infected ip dosed mouse; type: organism-based; settings: in vivo
In short: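 E. coli K-12 W3110 was grown in LB broth for the inoculum and injected intraperitoneally into groups of 3–7 mice. Conjugates were given ip at 15 min and 12 h postinfection (10–300 μg per dose), with water or scrambled-sequence conjugate as controls. Blood drawn at 2, 6, 12, 24 and 48 h was diluted and plated on LB for CFU counts. Survival was followed by Kaplan-Meier, and log CFU was compared by ANOVA with Tukey-Kramer.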

Rattus norvegicus = test: Toxicity in rat at 150 mg/kg, ip; settings: in vivo
Escherichia coli [2] = test: Antibacterial activity against Escherichia coli K-12 W3110 infected in mouse assessed as reduction of bacterial level in blood at 30 to 300 ug, ip administered 15 mins and 12 hrs postinfection measured after 2 hrs post dose relative to control; type: functional, organism-based; settings: K-12 substr. W3110
In short: (§1)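 Mice in groups of 3–7 were infected intraperitoneally with E. coli W3110 from an LB culture. They were dosed ip with 10–300 μg per dose at 15 min and 12 h postinfection. Controls were water or scrambled-sequence PPMO. Blood was taken at 2, 6, 12, 24 and 48 h, diluted and plated on LB for CFU/ml. Log CFU was compared by one-way ANOVA with Tukey-Kramer; mean ± SD.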

Escherichia coli [3] = test: Antibacterial activity against Escherichia coli K-12 W3110 infected in mouse assessed as reduction of bacterial level in blood at 100 to 300 ug, ip administered 15 mins and 12 hrs postinfection; type: functional, K-12 substr. W3110; in short: as §1
Escherichia coli [4] = test: Antibacterial activity against Escherichia coli K-12 W3110 infected in mouse assessed as increase of mouse survival at 100 ug, ip administered 15 mins and 12 hrs postinfection; type: functional, organism-based; settings: K-12 substr. W3110
In short: (§2)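 Mice in groups of 3–7 were infected intraperitoneally with E. coli W3110 from an LB culture. They were treated ip at 15 min and 12 h postinfection with 10, 30, 100 or 300 μg per dose; 300 μg is noted as ~15 mg/kg. Controls were water or scrambled-sequence PPMO. Survival was followed to 48 h and analysed by the Kaplan-Meier method.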

Escherichia coli [5] = test: Antibacterial activity against Escherichia coli K-12 W3110 infected in mouse assessed as increase of mouse survival at 300 ug, ip administered 15 mins and 12 hrs postinfection; type: functional, organism-based; settings: K-12 substr. W3110; in short: as §2
Escherichia coli [6] = test: Antibacterial activity against Escherichia coli K-12 W3110 infected in mouse assessed as reduction of bacterial level in blood at 30 ug, ip administered 15 mins and 12 hrs postinfection measured after 2 hrs post dose relative to control; type: functional, K-12 substr. W3110; design: scale not given: the % may be the effect or the level left; in short: as §1
Escherichia coli [7] = test: Antibacterial activity against Escherichia coli K-12 W3110 by microdilution method; type: functional; settings: K-12 substr. W3110
Escherichia coli [8] = test: Antibacterial activity against Escherichia coli K-12 W3110 infected in mouse assessed as increase of mouse survival at 10 ug, ip administered 15 mins and 12 hrs postinfection; type: functional, organism-based; settings: K-12 substr. W3110; in short: as §2
Escherichia coli [9] = test: Antibacterial activity against Escherichia coli K-12 W3110 infected in mouse assessed as increase of mouse survival at 30 ug, ip administered 15 mins and 12 hrs postinfection; type: functional, organism-based; settings: K-12 substr. W3110; in short: as §2
Escherichia coli [10] = test: Antibacterial activity against Escherichia coli K-12 W3110 infected in mouse assessed as reduction of bacterial level in blood at 100 ug, ip administered 15 mins and 12 hrs postinfection measured after 2 hrs post dose relative to control; type: functional, organism-based; settings: K-12 substr. W3110; in short: as §1
Escherichia coli [11] = test: Antibacterial activity against Escherichia coli K-12 W3110 infected in mouse assessed as reduction of bacterial level in blood at 300 ug, ip administered 15 mins and 12 hrs postinfection measured after 2 hrs post dose relative to control; type: functional, K-12 substr. W3110; in short: as §1
Escherichia coli [12] = test: Antibacterial activity against Escherichia coli K-12 W3110 infected in mouse assessed as reduction of bacterial level in blood at 10 to 30 ug, ip administered 15 mins and 12 hrs postinfection measured after 2 hrs post dose relative to control; type: functional, organism-based; settings: K-12 substr. W3110; in short: as §1
Escherichia coli [13] = test: Antibacterial activity against Escherichia coli K-12 W3110 infected in mouse assessed as reduction of bacterial level in blood at 300 ug, ip administered 15 mins and 12 hrs postinfection measured after 6 hrs post dose relative to control; type: functional, K-12 substr. W3110; in short: as §1
Mus musculus = test: Toxicity in Escherichia coli K-12 W3110 infected mouse at 15 mg/kg, ip; type: organism-based; design: dose 15 mg/kg, route intraperitoneal; settings: in vivo; in short: as §2
[14] = Therapeutic index, ratio of LD50 for Escherichia coli K-12 W3110 infected mouse to ED50 for Escherichia coli K-12 W3110; settings: read-out: Ratio LD50/ED50
Escherichia coli [15] = test: Antibacterial activity against Escherichia coli K-12 W3110 infected in mouse assessed as reduction of bacterial level in blood at 300 ug, ip administered 15 mins and 12 hrs postinfection measured after 12 hrs post dose relative to control; type: functional, K-12 substr. W3110; in short: as §1
Escherichia coli [16] = test: Antibacterial activity against Escherichia coli K-12 W3110 infected in ip dosed mouse assessed as reduction of bacterial level in blood administered 15 mins and 12 hrs postinfection; type: functional; settings: K-12 substr. W3110, Blood; in short: as §1

Row | SMILES | LD50 [1] | Activity (Rattus norvegicus) | Activity (Escherichia coli [2]) | log10cfu (Escherichia coli [3]) | Activity (Escherichia coli [4]) | Activity (Escherichia coli [5]) | Activity (Escherichia coli [6]) | MIC (Escherichia coli [7]) | Activity (Escherichia coli [8]) | Activity (Escherichia coli [9]) | Activity (Escherichia coli [10]) | log10cfu (Escherichia coli [11]) | Activity (Escherichia coli [12]) | log10cfu (Escherichia coli [13]) | Activity (Mus musculus) | selectivity ratio [14] | log10cfu (Escherichia coli [15]) | ED50 (Escherichia coli [16])
1 | Cc1cn([C@H]2CNC[C@@H](COP(=O)(N(C)C)N3C[C@@H](COP(=O)(N(C)C)N4C[C@@H](COP(=O)(N(C)C)N5C[C@@H](COP(=O)(N(C)C)N6C[C@@H](COP(=O)(N(C)C)N7C[C@@H](COP(=O)(N(C)C)N8C[C@@H](COP(=O)(N(C)C)N9C[C@@H](COP(=O)(N(C)C)N%10C[C@@H](COP(=O)(N(C)C)N%11C[C@@H](COP(=O)(N(C)C)N%12C[C@@H](COP(=O)(N(C)C)N%13CCN(C(=O)CCNC(=O)CCCCCNC(=O)[C@H](CCCNC(=N)N)NC(=O)[C@H](Cc%14ccccc%14)NC(=O)[C@H](CCCNC(=N)N)NC(=O)[C@H](CCCNC(=N)N)NC(=O)NC(=O)[C@H](Cc%14ccccc%14)NC(=O)[C@H](CCCNC(=N)N)NC(=O)[C@H](CCCNC(=N)N)NC(=O)NC(=O)[C@H](Cc%14ccccc%14)NC(=O)[C@H](CCCNC(=N)N)NC(=O)[C@H](CCCNC(=N)N)NC(=O)NC(=O)[C@H](Cc%14ccccc%14)NC(=O)[C@@H](N)CCCNC(=N)N)CC%13)O[C@@H](n%13cc(C)c(=O)[nH]c%13=O)C%12)O[C@@H](n%12ccc(N)nc%12=O)C%11)O[C@@H](n%11cc(C)c(=O)[nH]c%11=O)C%10)O[C@@H](n%10ccc(N)nc%10=O)C9)O[C@@H](n9cnc%10c(N)ncnc%109)C8)O[C@@H](n8cnc9c(=O)[nH]c(N)nc98)C7)O[C@@H](n7cnc8c(N)ncnc87)C6)O[C@@H](n6cc(C)c(=O)[nH]c6=O)C5)O[C@@H](n5cnc6c(=O)[nH]c(N)nc65)C4)O[C@@H](n4cnc5c(=O)[nH]c(N)nc54)C3)O2)c(=O)[nH]c1=O (stereo not given in full) | 210 mg/kg | Toxic | – | – | – | – | – | – | – | – | – | – | – | – | – | – | – | –
2 | Cc1cn([C@H]2CN(P(=O)(OC[C@@H]3CN(P(=O)(OC[C@@H]4CN(P(=O)(OC[C@@H]5CN(P(=O)(OC[C@@H]6CN(P(=O)(OC[C@@H]7CN(P(=O)(OC[C@@H]8CN(P(=O)(OC[C@@H]9CN(P(=O)(OC[C@@H]%10CNC[C@H](n%11cnc%12c(=O)[nH]c(N)nc%12%11)O%10)N(C)C)C[C@H](n%10cc(C)c(=O)[nH]c%10=O)O9)N(C)C)C[C@H](n9cnc%10c(=O)[nH]c(N)nc%109)O8)N(C)C)C[C@H](n8cnc9c(N)ncnc98)O7)N(C)C)C[C@H](n7cc(C)c(=O)[nH]c7=O)O6)N(C)C)C[C@H](n6cnc7c(N)ncnc76)O5)N(C)C)C[C@H](n5cnc6c(=O)[nH]c(N)nc65)O4)N(C)C)C[C@H](n4ccc(N)nc4=O)O3)N(C)C)C[C@@H](COP(=O)(N(C)C)N3C[C@@H](COP(=O)(N(C)C)N4C[C@@H](COP(=O)(N(C)C)N5CCN(C(=O)CCNC(=O)CCCCCNC(=O)[C@H](CCCNC(=N)N)NC(=O)CCCCCNC(=O)[C@H](CCCNC(=N)N)NC(=O)CCCCCNC(=O)[C@H](CCCNC(=N)N)NC(=O)CCCCCNC(=O)[C@H](CCCNC(=N)N)NC(=O)CCCCCNC(=O)[C@H](CCCNC(=N)N)NC(=O)CCCCCNC(=O)[C@@H](N)CCCNC(=N)N)CC5)O[C@@H](n5ccc(N)nc5=O)C4)O[C@@H](n4cc(C)c(=O)[nH]c4=O)C3)O2)c(=O)[nH]c1=O (stereo not given in full) | – | – | Active | 3 | Active | inactive | 88% | 1.25 µM (≈ 6.84 µg/mL) | inactive | inactive | – | – | – | – | – | – | – | –
3 | Cc1cn([C@H]2CN(P(=O)(OC[C@@H]3CN(P(=O)(OC[C@@H]4CN(P(=O)(OC[C@@H]5CN(P(=O)(OC[C@@H]6CN(P(=O)(OC[C@@H]7CN(P(=O)(OC[C@@H]8CN(P(=O)(OC[C@@H]9CN(P(=O)(OC[C@@H]%10CNC[C@H](n%11cnc%12c(=O)[nH]c(N)nc%12%11)O%10)N(C)C)C[C@H](n%10cc(C)c(=O)[nH]c%10=O)O9)N(C)C)C[C@H](n9cnc%10c(=O)[nH]c(N)nc%109)O8)N(C)C)C[C@H](n8cnc9c(N)ncnc98)O7)N(C)C)C[C@H](n7cc(C)c(=O)[nH]c7=O)O6)N(C)C)C[C@H](n6cnc7c(N)ncnc76)O5)N(C)C)C[C@H](n5cnc6c(=O)[nH]c(N)nc65)O4)N(C)C)C[C@H](n4ccc(N)nc4=O)O3)N(C)C)C[C@@H](COP(=O)(N(C)C)N3C[C@@H](COP(=O)(N(C)C)N4C[C@@H](COP(=O)(N(C)C)N5CCN(C(=O)CCNC(=O)CCCCCNC(=O)[C@H](CCCNC(=N)N)NC(=O)[C@H](Cc6ccccc6)NC(=O)[C@H](CCCNC(=N)N)NC(=O)[C@H](CCCNC(=N)N)NC(=O)NC(=O)[C@H](Cc6ccccc6)NC(=O)[C@H](CCCNC(=N)N)NC(=O)[C@H](CCCNC(=N)N)NC(=O)NC(=O)[C@H](Cc6ccccc6)NC(=O)[C@H](CCCNC(=N)N)NC(=O)[C@H](CCCNC(=N)N)NC(=O)NC(=O)[C@H](Cc6ccccc6)NC(=O)[C@@H](N)CCCNC(=N)N)CC5)O[C@@H](n5ccc(N)nc5=O)C4)O[C@@H](n4cc(C)c(=O)[nH]c4=O)C3)O2)c(=O)[nH]c1=O (stereo not given in full) | 300 mg/kg | – | – | – | – | – | – | 0.625 µM (≈ 3.71 µg/mL) | – | – | Active | 2 | inactive | 2 | Non-toxic | 200 | 2 | 1.5 mg/kg
